The values below come from ChEMBL document CHEMBL1132694, “Discovery and structure-activity relationships of imidazole-containing tetrahydrobenzodiazepine inhibitors of farnesyltransferase” (J Med Chem, 1999).

Usually IC50 stands for the concentration at which inhibition is half-maximal. Broadly, the EC50 is the concentration giving half of the maximal effect. Lower therefore signals greater potency.

SMILES strings stand for the structures.

The target in experiment [1] is T1, Protein farnesyltransferase (Homo sapiens, UniProt P49354+P49356). Description: Inhibitory activity against human purified recombinant farnesyltransferase (hFT). The experiment is classed as protein-complex assay. In short, it runs like this: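 Purified (>90%) recombinant human FT at 0.3 nM, with 10 μM ZnCl2. Activity was measured as incorporation of tritium from [3H]farnesyl pyrophosphate into recombinant human H-Ras. Result reported as IC50.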

Experiment [2] deals with T1, Protein farnesyltransferase. Nature of the experiment: Phenotypic reversion of H-Ras transformed NIH3T3 cells at 1.25 uM. The experiment is classed as functional, cell-based. The following applies: Mus musculus.
Experiment [3] shares this target. Description: Phenotypic reversion of H-Ras transformed NIH3T3 cells at 5 uM. The experiment is classed as functional, cell-based. The following applies: Mus musculus.
Experiment [4] concerns Rat1. Description: Inhibition of anchorage independent growth of H-Ras transformed Rat-1 cells. Type of experiment: functional, cell-based.

`COCC[C@H]1CN(C(=O)c2cccc3ccccc23)CCN1C(=O)Cc1cnc[nH]1`: in experiment [1], the IC50 turned out to be 34000 nM.
Same read-out and setting: in the case of `NCc1ncc(CN2CCN(C(=O)c3cccc4ccccc34)Cc3ccccc32)[nH]1` it was 840 nM; in that of `O=S(=O)(c1cccc2ccccc12)N1CCN(Cc2c[nH]cn2)c2ccccc2C1`, 480 nM; in that of `O=C(c1cccc2ccccc12)N1CCN(Cc2cnc[nH]2)c2ccc(-c3ccccc3)cc2C1`, 95 nM.
Turning to `O=C(c1cccc2ccccc12)N1CCN(Cc2c[nH]cn2)c2ccc(-c3ccccn3)cc2C1`, the IC50 in experiment [1] turned out to be 177 nM. In addition, the Reversion activity in experiment [2] and in experiment [3] was 0% throughout.
With `O=C(c1cccc2ccccc12)N1CCN(Cc2cnc[nH]2)c2ccc(Br)cc2C1`, the IC50 in experiment [1] stood at 228 nM.
As to `NCCc1nc(CN2CCN(C(=O)c3cccc4ccccc34)Cc3ccccc32)c[nH]1`, in experiment [1], the IC50 worked out at 1300 nM.
Consider `c1ccc(-c2ccc3c(c2)CN(Cc2cccc4ccccc24)CCN3Cc2c[nH]cn2)cc1`, for which the Reversion activity in experiment [2] and in experiment [3] was 0% throughout.
As to `CC(=O)Nc1ccc2c(c1)N(Cc1c[nH]cn1)CCN(C(=O)c1cccc3ccccc13)C2`, the Reversion activity in experiment [2] and in experiment [3] was 0% each time.
In the case of `COc1ccc(C(=O)C(=O)N2CCN(Cc3cnc[nH]3)c3ccc(-c4ccccc4)cc3C2)cc1`, in experiment [1], the half-inhibitory concentration (IC50) was 91 nM.
On to `COc1ccc2ccccc2c1C(=O)N1CCN(Cc2cnc[nH]2)c2ccc(-c3ccccc3)cc2C1`, for which, in experiment [1], the IC50 is 58 nM.
Turning to `Nc1ccc2c(c1)N(Cc1cnc[nH]1)CCN(C(=O)c1cccc3ccccc13)C2`, in experiment [1], the IC50 worked out at 1000 nM. Further, the EC50 in experiment [4] came to 2400 nM.
Take `O=C(c1cccc2ccccc12)N1CCN(Cc2c[nH]cn2)c2cc(NS(=O)(=O)c3ccccc3)ccc2C1`: in experiment [1], the IC50 is 249 nM. Also, the Reversion activity in experiment [2] and in experiment [3] was 0% throughout. This molecule came in with an EC50 in experiment [4] of 11000 nM.
Take `CC(=O)Nc1ccc2c(c1)N(Cc1cnc[nH]1)CCN(C(=O)c1cccc3ccccc13)C2`: the IC50 in experiment [1] was 168 nM.
On the same count and under the same terms, under `O=C(Cc1ccccc1Oc1ccccc1)N1CCN(Cc2c[nH]cn2)c2ccccc2C1` stands 700 nM.
Consider `O=C(c1cccc2ccccc12)N1CCN(Cc2c[nH]cn2)c2ccc(Br)cc2C1`, for which the Reversion activity in experiment [2] was 0%; in experiment [3] it was 5%.
For the molecule `O=C(Nc1ccc2c(c1)N(Cc1c[nH]cn1)CCN(C(=O)c1cccc3ccccc13)C2)NC1CCCCC1`, the IC50 in experiment [1] was 35.5 nM. Further, the Reversion activity in experiment [2] and in experiment [3] was 0% throughout. In experiment [4], this molecule registered an EC50 of 4000 nM.
As to `O=C(c1ccccc1SCCO)N1CCN(Cc2c[nH]cn2)c2ccc(-c3ccccc3)cc2C1`, the values for the Reversion activity in experiment [2] and in experiment [3] were 0% and 90%, respectively. The concentration for a half-maximal effect (EC50) in experiment [4] is 200 nM.
`N#C/N=C(/Nc1ccc(Cl)cc1)N1CCN(Cc2c[nH]cn2)c2ccc(-c3ccccc3)cc2C1`: the Reversion activity in experiment [2] came to 0%; in experiment [3], 5%.
`O=C(N1CCN(Cc2cnc[nH]2)c2ccccc2C1)N(c1ccccc1)c1ccccc1`: the 50% inhibitory concentration (IC50) in experiment [1] worked out at 1200 nM.
`O=C(N1CCN(Cc2c[nH]cn2)c2ccc(-c3ccccc3)cc2C1)N1CCCc2ccccc21`: the Reversion activity worked out at 0% in experiment [2] and 40% in experiment [3].
For `O=C(c1cccc2ccccc12)N1CCN(CCCc2ncc[nH]2)c2ccccc2C1`, the half-inhibitory concentration (IC50) in experiment [1] was 590 nM.
In the case of `O=C(c1cccc2ccccc12)N1CCN(Cc2cnc[nH]2)Cc2ccccc21`, the IC50 in experiment [1] was 2800 nM.
Consider `O=C(c1ccccc1OC(F)(F)F)N1CCN(Cc2c[nH]cn2)c2ccc(-c3ccncc3)cc2C1`, for which the Reversion activity in experiment [2] turned out to be 85%; in experiment [3], 95%. The molecule also came in with an EC50 in experiment [4] of 160 nM.
Turning to `O=C(c1ccccc1SCCO)N1CCN(Cc2cnc[nH]2)c2ccc(-c3ccccc3)cc2C1`, the IC50 in experiment [1] is 124 nM.
Take `O=C(c1cccc2ccccc12)N1CCN(Cc2c[nH]cn2)c2ccc(-c3cccnc3)cc2C1`: the IC50 in experiment [1] came to 145 nM. Moreover, the Reversion activity in experiment [2] is 0%; in experiment [3] it was 70%. Besides, it took 1000 nM to reach a half-maximal effect in experiment [4] (EC50).
Take `O=C(c1cccc2ccccc12)N1CCN(Cc2cnc[nH]2)c2ccc(C3CCCCC3)cc2C1`: in experiment [1], the IC50 came to 186 nM.
As to `N#CN=C(Nc1ccc(Cl)cc1)N1CCN(Cc2cnc[nH]2)c2ccc(-c3ccccc3)cc2C1`, the IC50 in experiment [1] came out at 1420 nM.
As to `c1ccc(-c2ccc3c(c2)CN(c2nnnn2-c2ccccc2)CCN3Cc2c[nH]cn2)cc1`, the Reversion activity in experiment [2] and in experiment [3] was 0% in each case.
For the molecule `O=S(=O)(c1cccc2ccccc12)N1CCN(Cc2c[nH]cn2)c2ccc(-c3ccccc3)cc2C1`, the IC50 in experiment [1] came to 426 nM. Further, the Reversion activity was determined as 0% in experiment [2] and 25% in experiment [3].
Take `O=C(c1cccc2ccccc12)N1CCN(Cc2cncn2Cc2ccccc2)c2ccccc2C1`: the IC50 in experiment [1] amounted to 1100 nM.
For the molecule `O=C(N1CCN(Cc2cnc[nH]2)c2ccc(-c3ccccc3)cc2C1)N1CCCc2ccccc21`, the IC50 in experiment [1] stood at 205 nM.
For the molecule `COc1ccc(C(=O)C(=O)N2CCN(Cc3c[nH]cn3)c3ccc(-c4ccccc4)cc3C2)cc1`, the Reversion activity in experiment [2] is 0%; in experiment [3], 90%. For the same molecule, the EC50 in experiment [4] was found to be 900 nM.
Regarding `O=C(c1ccccc1OC(F)(F)F)N1CCN(Cc2cnc[nH]2)c2ccc(-c3ccncc3)cc2C1`, in experiment [1], the IC50 was 24 nM.
For `COC(=O)c1ccccc1S(=O)(=O)N1CCN(Cc2c[nH]cn2)c2ccccc2C1`, in experiment [1], the half-maximal inhibitory concentration (IC50) came to 720 nM. Further, in experiment [4], the EC50 came out at 1600 nM.
As for `c1ccc(-c2ccc3c(c2)CN(c2nnnn2-c2ccccc2)CCN3Cc2cnc[nH]2)cc1`, the IC50 in experiment [1] was 702 nM.
As to `O=C(c1ccccc1-c1ccccc1)N1CCN(Cc2cnc[nH]2)c2ccccc2C1`, the IC50 in experiment [1] was found to be 320 nM.
As for `COCC[C@H]1CN(C(=O)c2cccc3ccccc23)CCN1CCCc1c[nH]cn1`, in experiment [1], the IC50 was 10000 nM.
For `O=C(c1cccc2ccccc12)N1CCN(Cc2cnc[nH]2)c2cc(Cl)ccc2C1`, the half-maximal inhibitory concentration (IC50) in experiment [1] turned out to be 540 nM.
Same read-out and setting: in the case of `COCC[C@H]1CN(C(=O)c2cccc3ccccc23)CCN1Cc1c[nH]cn1` it was 1300 nM.
In the case of `O=C(Nc1ccc2c(c1)N(Cc1cnc[nH]1)CCN(C(=O)c1cccc3ccccc13)C2)OC1CCCCC1`, in experiment [1], the concentration for half-maximal inhibition (IC50) amounted to 28 nM.
On to `O=C(c1ccccc1NCc1ccccc1)N1CCN(Cc2cnc[nH]2)c2ccccc2C1`, for which, in experiment [1], the IC50 is 600 nM. In experiment [4], this molecule had an EC50 of 2400 nM.
`COc1ccc2ccccc2c1C(=O)N1CCN(Cc2c[nH]cn2)c2ccc(-c3ccccc3)cc2C1`: the Reversion activity in experiment [2] was 85%; in experiment [3] it was 95%. Further, the EC50 in experiment [4] turned out to be 550 nM.
`COCC[C@H]1CN(C(=O)c2cccc3ccccc23)CCN1CCc1c[nH]cn1`: the IC50 in experiment [1] was determined as 3200 nM.
`O=C(Nc1ccc2c(c1)N(Cc1c[nH]cn1)CCN(C(=O)c1cccc3ccccc13)C2)OC1CCCCC1`: the Reversion activity turned out to be 40% in experiment [2] and 95% in experiment [3]. The same molecule returned an EC50 in experiment [4] of 110 nM.
`O=C(c1cccc2ccccc12)N1CCN(Cc2c[nH]cn2)c2ccc(C3CCCCC3)cc2C1`: the Reversion activity in experiment [2] amounted to 0%; in experiment [3] it was 20%.
In the case of `c1ccc(-c2ccc3c(c2)CN(Cc2cccc4ccccc24)CCN3Cc2cnc[nH]2)cc1`, in experiment [1], the IC50 came to 2970 nM.
Turning to `COCC[C@H]1CN(C(=O)c2cccc3ccccc23)CCN1C(=O)CCc1cnc[nH]1`, the IC50 in experiment [1] came to 27000 nM.
Take `O=C(c1cccc2ccccc12)N1CCN(Cc2ncc[nH]2)c2ccccc2C1`: the IC50 in experiment [1] stood at 21000 nM.
